Experimental data as given in ChEMBL document CHEMBL1140705, “Synthesis and evaluation of N-methyl and S-methyl 11C-labeled 6-methylthio-2-(4'-N,N-dimethylamino)phenylimidazo[1,2-a]pyridines as radioligands for imaging beta-amyloid plaques in Alzheimer's disease” (J Med Chem, 2008).

Legend:
[1] = Stability in rat whole blood after 60 mins; assay type: ADME, tissue-based; conditions: read-out: Stability
Summary of the method: (§1)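 No-carrier-added [11C] tracer (25.0 µCi monkey, 46.5 µCi rat) in 1 mL whole blood, shaken at 37 °C. Aliquots taken at 60 and 90 min into acetonitrile spiked with carrier, centrifuged, and supernatant radio-HPLC gives percent unchanged. Pellet counting gives extraction recovery.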

Plasma [2] = experiment: Biodistribution in rat plasma at 0.9 to 1.9 Ci/umol, penile iv after 2.83 mins; assay type: ADME, organism-based; conditions: in vivo, 170 s
Summary of the method: (§2)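 No-carrier-added [11C] tracer (0.82-3.6 mCi) given by penile vein to rats, killed at 2.33, 2.83 or 30 min. Brain tissue extracted and homogenized in acetonitrile/water with carrier, plasma treated likewise, urine analysed directly, all by reverse-phase radio-HPLC. Radioactivity normalized to injected dose and body weight as % SUV, split into parent and three radiometabolites.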

Cerebrum [3] = experiment: Biodistribution in rat cerebrum at 0.9 to 1.9 Ci/umol, penile iv after 30 mins; assay type: ADME, organism-based; conditions: in vivo, 0.5 h; summary of the method: as §2
[4] = Stability in monkey whole blood after 90 mins; assay type: ADME, tissue-based, Macaca mulatta; conditions: rhesus monkey, read-out: Stability; summary of the method: as §1
Plasma [5] = experiment: Biodistribution in rat plasma at 0.9 to 1.9 Ci/umol, penile iv after 2.33 mins; assay type: ADME, organism-based; conditions: in vivo, 140 s; summary of the method: as §2
Plasma [6] = experiment: Drug level in monkey plasma at 1.35 Ci/umol after 10 mins; assay type: ADME, cell-free, Macaca mulatta; conditions: rhesus monkey
Summary of the method: (§3)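 Two monkey experiments with no-carrier-added [11C] tracer given iv. Anticoagulated venous blood drawn at 10 and 30 min, plasma analysed by radio-HPLC. Parent fraction reported as percent of plasma radioactivity and as % SUV.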

[7] = Stability in rat brain after 60 mins; assay type: ADME, tissue-based; conditions: read-out: Stability
Summary of the method: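 Rat brain (1.75 g) homogenized in saline on ice and incubated with formulated [11C] tracer (186 µCi) at 37 °C with shaking. Aliquots quenched into carrier-spiked acetonitrile, centrifuged, and supernatant analysed by radio-HPLC for percent unchanged.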

[8] = Stability in monkey whole blood after 30 mins; assay type: ADME, tissue-based, Macaca mulatta; conditions: rhesus monkey, read-out: Stability
[9] = Biodistribution in rat cerebrum at 0.9 to 1.9 Ci/umol, penile iv after 2.33 mins; conditions: in vivo, 140 s
Cerebellum [10] = experiment: Biodistribution in rat cerebellum at 0.9 to 1.9 Ci/umol, penile iv after 30 mins; assay type: ADME, organism-based; conditions: in vivo, 0.5 h; summary of the method: as §2
Cerebellum [11] = experiment: Biodistribution in rat cerebellum at 22.94 umol/kg bolus injection after 10 mins; assay type: ADME, organism-based; conditions: in vivo
Summary of the method: (§4)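 Carrier-added [11C] tracer (carrier 22.94 µmol/kg) injected as bolus into one rat, tissues and plasma taken at 10 min. Samples extracted into acetonitrile and analysed by radio-HPLC. Results given as % SUV, partitioned into parent and radiometabolites A-C.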

Plasma [12] = experiment: Biodistribution in rat plasma at 0.9 to 1.9 Ci/umol, penile iv after 30 mins; assay type: ADME, organism-based; conditions: in vivo, 0.5 h; summary of the method: as §2
Cerebrum [13] = experiment: Biodistribution in rat cerebrum at 0.9 to 1.9 Ci/umol, penile iv after 2.83 mins; assay type: ADME, organism-based; conditions: in vivo, 170 s; summary of the method: as §2
Rattus norvegicus [14] = experiment: Biodistribution in rat urine at 0.9 to 1.9 Ci/umol, penile iv after 2.83 mins; assay type: ADME, organism-based; conditions: in vivo, 170 s; summary of the method: as §2
Plasma [15] = experiment: Drug level in monkey plasma at 1.35 Ci/umol after 30 mins; assay type: ADME, cell-free, Macaca mulatta; conditions: rhesus monkey, 0.5 h; summary of the method: as §3
[16] = Radiochemical stability after 3 hrs at pH 7.5; assay type: physicochemical; conditions: pH 7.5, 3 h
Summary of the method: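 Purity of formulated tracer (saline with ethanol and polysorbate 80, pH ~7.5) followed over 3 h by radio-HPLC on a C18 column, MeOH/H2O/Et3N 70:30:0.1.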

Plasma [17] = experiment: Biodistribution in rat plasma at 22.94 umol/kg bolus injection after 10 mins; assay type: ADME, organism-based; conditions: in vivo; summary of the method: as §4
Mus musculus = experiment: Ratio of brain radioactivity at maximal uptake to that at 60 min in iv dosed mouse after 60 mins; conditions: in vivo, 1 h
Rattus norvegicus [18] = experiment: Ratio of brain radioactivity at maximal uptake to that at 60 min in iv dosed rat after 60 mins; conditions: in vivo, 1 h
Cerebrum [19] = experiment: Biodistribution in rat cerebrum at 22.94 umol/kg bolus injection after 10 mins; assay type: ADME, organism-based; conditions: in vivo; summary of the method: as §4
Cerebellum [20] = experiment: Biodistribution in rat cerebellum at 0.9 to 1.9 Ci/umol, penile iv after 2.83 mins; assay type: ADME, organism-based; conditions: in vivo, 170 s; summary of the method: as §2
[21] = Lipophilicity, log D at pH 7.4; assay type: physicochemical; conditions: buffer
Summary of the method: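 Shake-flask partition: 3-5 mg ligand in 0.1 M PBS pH 7.4 (6.0 mL) with n-octanol (1.0 mL), vortexed, shaken, held 10 min at room temperature, centrifuged 5000g. Both phases quantified by reverse-phase HPLC; P taken as organic/aqueous concentration ratio; n = 3.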

[22] = molecular target: Amyloid-beta precursor protein (Homo sapiens, UniProt P05067); experiment: Binding affinity to beta amyloid plaque in human Alzheimer's disease brain tissue; assay type: tissue-based
Sequence of Amyloid-beta precursor protein (P05067 whole entry): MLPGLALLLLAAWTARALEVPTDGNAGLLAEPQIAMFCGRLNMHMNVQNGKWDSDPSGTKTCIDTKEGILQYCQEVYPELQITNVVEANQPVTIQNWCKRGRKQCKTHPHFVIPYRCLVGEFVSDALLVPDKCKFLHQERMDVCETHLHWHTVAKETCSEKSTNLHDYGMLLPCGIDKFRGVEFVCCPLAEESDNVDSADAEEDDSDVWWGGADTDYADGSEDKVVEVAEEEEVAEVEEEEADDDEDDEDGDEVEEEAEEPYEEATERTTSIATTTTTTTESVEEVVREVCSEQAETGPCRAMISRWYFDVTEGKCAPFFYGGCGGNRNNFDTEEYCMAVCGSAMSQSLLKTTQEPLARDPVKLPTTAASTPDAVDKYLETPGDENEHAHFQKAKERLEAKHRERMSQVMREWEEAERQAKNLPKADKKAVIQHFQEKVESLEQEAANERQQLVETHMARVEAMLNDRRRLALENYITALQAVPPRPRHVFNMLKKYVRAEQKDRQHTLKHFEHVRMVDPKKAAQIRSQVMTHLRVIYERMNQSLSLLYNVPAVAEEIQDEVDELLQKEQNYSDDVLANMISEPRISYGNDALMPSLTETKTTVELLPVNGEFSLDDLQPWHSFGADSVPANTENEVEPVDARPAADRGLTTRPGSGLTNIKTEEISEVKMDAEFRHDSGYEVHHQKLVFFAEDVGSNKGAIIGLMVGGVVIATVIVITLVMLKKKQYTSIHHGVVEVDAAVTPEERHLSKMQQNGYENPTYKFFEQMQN
Summary of the method: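 Competition binding in human AD brain homogenate (1:500 in PBS) against [3H]PIB (0.4 nM), displacer 10^-10 to 10^-5 M from DMSO dilutions, total volume 1.0 mL PBS, 2 h at 37 °C; filtration on polyethyleneimine-treated GF/B, PBS washes, scintillation counting. One-site competition fit; Ki by Cheng-Prusoff using KD from homologous displacement Scatchard analysis.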

[23] = molecular target: 5-hydroxytryptamine receptor 2C (Homo sapiens) (UniProt P28335); experiment: Displacement of […] from 5HT2C receptor at 10 uM
Sequence of 5-hydroxytryptamine receptor 2C (Homo sapiens) (P28335 whole entry): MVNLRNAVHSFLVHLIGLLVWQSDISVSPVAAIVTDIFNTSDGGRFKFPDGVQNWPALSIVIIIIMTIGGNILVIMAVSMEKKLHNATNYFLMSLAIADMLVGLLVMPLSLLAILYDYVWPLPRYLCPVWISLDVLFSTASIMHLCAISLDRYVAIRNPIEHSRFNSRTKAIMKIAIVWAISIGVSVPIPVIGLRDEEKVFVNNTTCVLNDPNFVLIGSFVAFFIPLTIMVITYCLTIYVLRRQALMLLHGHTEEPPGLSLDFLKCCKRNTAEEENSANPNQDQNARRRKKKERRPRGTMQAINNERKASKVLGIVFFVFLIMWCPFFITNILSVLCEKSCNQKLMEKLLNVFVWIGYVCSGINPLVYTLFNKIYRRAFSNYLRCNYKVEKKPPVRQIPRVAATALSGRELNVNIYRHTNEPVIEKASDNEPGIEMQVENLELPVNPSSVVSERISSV

[24] = molecular target: D(1A) dopamine receptor (Homo sapiens) (UniProt P21728); experiment: Displacement of […] from dopamine D1 receptor at 10 uM
Sequence of D(1A) dopamine receptor (Homo sapiens) (P21728 whole entry): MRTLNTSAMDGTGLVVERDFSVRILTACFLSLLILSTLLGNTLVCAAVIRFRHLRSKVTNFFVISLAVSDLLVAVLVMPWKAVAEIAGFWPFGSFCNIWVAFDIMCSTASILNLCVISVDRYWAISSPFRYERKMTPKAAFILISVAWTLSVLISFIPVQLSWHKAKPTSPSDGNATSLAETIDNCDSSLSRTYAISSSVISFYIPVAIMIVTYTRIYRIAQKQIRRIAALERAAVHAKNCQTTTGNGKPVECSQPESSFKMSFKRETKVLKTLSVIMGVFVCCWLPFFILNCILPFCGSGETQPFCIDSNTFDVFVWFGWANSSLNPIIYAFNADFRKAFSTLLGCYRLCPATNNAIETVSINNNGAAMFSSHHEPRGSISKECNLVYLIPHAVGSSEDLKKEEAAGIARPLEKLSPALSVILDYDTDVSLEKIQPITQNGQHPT

[25] = molecular target: Histamine H1 receptor (Homo sapiens) (UniProt P35367); experiment: Displacement of […] from histamine H1 receptor at 10 uM
Sequence of Histamine H1 receptor (Homo sapiens) (P35367 whole entry): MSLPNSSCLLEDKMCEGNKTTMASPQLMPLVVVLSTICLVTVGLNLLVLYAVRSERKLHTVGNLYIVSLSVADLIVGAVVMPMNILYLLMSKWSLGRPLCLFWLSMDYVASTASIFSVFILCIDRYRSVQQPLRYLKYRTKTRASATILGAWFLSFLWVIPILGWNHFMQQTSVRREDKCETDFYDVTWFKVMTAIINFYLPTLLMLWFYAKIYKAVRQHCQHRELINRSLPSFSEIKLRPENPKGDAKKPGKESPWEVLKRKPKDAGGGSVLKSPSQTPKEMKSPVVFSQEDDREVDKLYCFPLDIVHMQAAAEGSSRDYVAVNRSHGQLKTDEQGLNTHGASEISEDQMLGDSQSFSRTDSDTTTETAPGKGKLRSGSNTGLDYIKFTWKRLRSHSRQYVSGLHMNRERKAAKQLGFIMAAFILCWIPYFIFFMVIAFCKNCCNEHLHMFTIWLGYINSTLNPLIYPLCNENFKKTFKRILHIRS

[26] = molecular target: 5-hydroxytryptamine receptor 3A (Homo sapiens) (UniProt P46098); experiment: Displacement of […] from 5HT3 receptor at 10 uM
[27] = molecular target: Beta-2 adrenergic receptor (Homo sapiens) (UniProt P07550); experiment: Displacement of […] from adrenergic beta 2 receptor at 10 uM
[28] = molecular target: Alpha-1B adrenergic receptor (Homo sapiens) (UniProt P35368); experiment: Displacement of […] from adrenergic alpha-1b receptor at 10 uM
Sequence of Alpha-1B adrenergic receptor (Homo sapiens) (P35368 whole entry): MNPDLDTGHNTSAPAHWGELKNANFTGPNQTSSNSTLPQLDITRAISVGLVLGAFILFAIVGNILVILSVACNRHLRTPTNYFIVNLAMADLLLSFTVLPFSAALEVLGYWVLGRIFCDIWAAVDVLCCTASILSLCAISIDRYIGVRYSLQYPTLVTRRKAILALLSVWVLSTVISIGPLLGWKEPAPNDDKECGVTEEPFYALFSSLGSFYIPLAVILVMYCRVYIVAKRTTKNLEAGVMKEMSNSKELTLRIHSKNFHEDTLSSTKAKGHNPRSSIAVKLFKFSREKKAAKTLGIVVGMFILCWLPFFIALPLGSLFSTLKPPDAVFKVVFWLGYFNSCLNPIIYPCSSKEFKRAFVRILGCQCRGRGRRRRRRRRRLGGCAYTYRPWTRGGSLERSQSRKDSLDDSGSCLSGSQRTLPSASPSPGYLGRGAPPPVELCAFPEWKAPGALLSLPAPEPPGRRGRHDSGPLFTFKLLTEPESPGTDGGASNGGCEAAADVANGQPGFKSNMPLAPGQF

[29] = molecular target: 5-hydroxytryptamine receptor 1D (Homo sapiens) (UniProt P28221); experiment: Displacement of […] from 5HT1D receptor at 10 uM
[30] = molecular target: 5-hydroxytryptamine receptor 2B (Homo sapiens) (UniProt P41595); experiment: Displacement of […] from 5HT2B receptor at 10 uM
[31] = molecular target: D(4) dopamine receptor (Homo sapiens) (UniProt P21917); experiment: Displacement of […] from dopamine D4 receptor at 10 uM
[32] = molecular target: 5-hydroxytryptamine receptor 6 (Homo sapiens) (UniProt P50406); experiment: Displacement of […] from 5HT6 receptor at 10 uM
[33] = molecular target: D(1B) dopamine receptor (Homo sapiens) (UniProt P21918); experiment: Displacement of […] from dopamine D5 receptor at 10 uM
[34] = molecular target: D(2) dopamine receptor (Homo sapiens) (UniProt P14416); experiment: Displacement of […] from dopamine D2 receptor at 10 uM
Sequence of D(2) dopamine receptor (Homo sapiens) (P14416 whole entry): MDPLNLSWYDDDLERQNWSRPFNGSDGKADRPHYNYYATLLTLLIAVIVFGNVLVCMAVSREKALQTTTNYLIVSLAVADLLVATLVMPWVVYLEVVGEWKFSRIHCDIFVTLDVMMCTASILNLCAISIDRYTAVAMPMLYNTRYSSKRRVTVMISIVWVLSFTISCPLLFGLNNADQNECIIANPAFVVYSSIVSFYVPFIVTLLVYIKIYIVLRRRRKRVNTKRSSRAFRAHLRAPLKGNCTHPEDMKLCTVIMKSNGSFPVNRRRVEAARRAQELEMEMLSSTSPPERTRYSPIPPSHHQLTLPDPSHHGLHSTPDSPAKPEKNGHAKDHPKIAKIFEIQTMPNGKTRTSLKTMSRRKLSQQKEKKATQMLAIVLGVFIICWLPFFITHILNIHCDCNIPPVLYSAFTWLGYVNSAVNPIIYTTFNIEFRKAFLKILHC

[35] = molecular target: 5-hydroxytryptamine receptor 7 (Homo sapiens) (UniProt P34969); experiment: Displacement of […] from 5HT7 receptor at 10 uM
Sequence of 5-hydroxytryptamine receptor 7 (Homo sapiens) (P34969 whole entry): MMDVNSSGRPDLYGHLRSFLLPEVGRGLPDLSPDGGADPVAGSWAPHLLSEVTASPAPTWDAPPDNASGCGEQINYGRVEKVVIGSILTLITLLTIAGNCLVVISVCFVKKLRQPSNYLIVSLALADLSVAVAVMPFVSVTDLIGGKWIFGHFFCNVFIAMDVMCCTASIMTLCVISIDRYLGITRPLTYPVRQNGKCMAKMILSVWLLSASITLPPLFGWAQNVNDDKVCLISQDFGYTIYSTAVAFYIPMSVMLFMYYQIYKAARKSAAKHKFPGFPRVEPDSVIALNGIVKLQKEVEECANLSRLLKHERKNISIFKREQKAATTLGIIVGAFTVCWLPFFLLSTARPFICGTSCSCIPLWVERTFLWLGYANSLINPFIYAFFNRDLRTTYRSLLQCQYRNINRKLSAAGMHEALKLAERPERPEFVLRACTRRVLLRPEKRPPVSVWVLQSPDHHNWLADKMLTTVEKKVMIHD

[36] = molecular target: D(3) dopamine receptor (Homo sapiens) (UniProt P35462); experiment: Displacement of […] from dopamine D3 receptor at 10 uM
Sequence of D(3) dopamine receptor (Homo sapiens) (P35462 whole entry): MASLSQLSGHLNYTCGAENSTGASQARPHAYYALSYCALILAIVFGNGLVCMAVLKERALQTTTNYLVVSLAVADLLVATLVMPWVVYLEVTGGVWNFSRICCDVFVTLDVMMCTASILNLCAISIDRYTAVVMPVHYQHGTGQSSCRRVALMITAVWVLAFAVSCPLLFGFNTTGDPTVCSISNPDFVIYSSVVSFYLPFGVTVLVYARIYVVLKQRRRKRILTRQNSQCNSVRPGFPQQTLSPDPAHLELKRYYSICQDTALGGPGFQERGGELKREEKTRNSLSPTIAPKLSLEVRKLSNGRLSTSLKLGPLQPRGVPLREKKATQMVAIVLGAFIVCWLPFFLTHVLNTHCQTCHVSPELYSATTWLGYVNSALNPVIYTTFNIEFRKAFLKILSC

[37] = molecular target: Alpha-2A adrenergic receptor (Homo sapiens) (UniProt P08913); experiment: Displacement of […] from adrenergic alpha-2a receptor at 10 uM
[38] = molecular target: 5-hydroxytryptamine receptor 1A (Homo sapiens) (UniProt P08908); experiment: Displacement of […] from 5HT1A receptor at 10 uM
[39] = molecular target: 5-hydroxytryptamine receptor 1B (Homo sapiens) (UniProt P28222); experiment: Displacement of […] from 5HT1B receptor at 10 uM
Sequence of 5-hydroxytryptamine receptor 1B (Homo sapiens) (P28222 whole entry): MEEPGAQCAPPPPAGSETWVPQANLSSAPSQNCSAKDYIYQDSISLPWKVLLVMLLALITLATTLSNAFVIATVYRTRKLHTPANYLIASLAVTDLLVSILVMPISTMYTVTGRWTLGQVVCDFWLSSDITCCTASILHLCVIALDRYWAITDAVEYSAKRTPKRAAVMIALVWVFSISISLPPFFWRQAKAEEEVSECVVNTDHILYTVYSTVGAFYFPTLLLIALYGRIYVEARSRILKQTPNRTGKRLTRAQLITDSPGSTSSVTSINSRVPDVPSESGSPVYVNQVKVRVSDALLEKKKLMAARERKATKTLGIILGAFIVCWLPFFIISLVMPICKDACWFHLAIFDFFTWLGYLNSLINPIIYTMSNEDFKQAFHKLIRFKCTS

[40] = molecular target: 5-hydroxytryptamine receptor 5A (Homo sapiens) (UniProt P47898); experiment: Displacement of […] from 5HT5A receptor at 10 uM
[41] = molecular target: 5-hydroxytryptamine receptor 1E (Homo sapiens) (UniProt P28566); experiment: Displacement of […] from 5HT1E receptor at 10 uM
[42] = molecular target: Mu-type opioid receptor (Homo sapiens) (UniProt P35372); experiment: Displacement of radioligand from mu opioid receptor at 10 uM
Sequence of Mu-type opioid receptor (Homo sapiens) (P35372 whole entry): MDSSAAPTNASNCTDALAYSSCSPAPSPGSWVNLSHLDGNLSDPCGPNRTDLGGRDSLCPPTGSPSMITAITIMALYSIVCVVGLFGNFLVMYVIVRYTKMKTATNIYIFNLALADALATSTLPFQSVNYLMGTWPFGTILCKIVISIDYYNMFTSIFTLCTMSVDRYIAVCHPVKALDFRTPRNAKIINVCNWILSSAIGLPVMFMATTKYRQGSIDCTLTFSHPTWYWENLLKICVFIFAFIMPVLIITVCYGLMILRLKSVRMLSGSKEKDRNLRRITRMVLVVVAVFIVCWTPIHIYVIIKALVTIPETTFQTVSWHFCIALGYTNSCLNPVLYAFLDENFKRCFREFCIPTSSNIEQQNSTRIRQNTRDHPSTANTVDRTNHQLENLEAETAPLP

[43] = molecular target: 5-hydroxytryptamine receptor 2A (Homo sapiens) (UniProt P28223); experiment: Displacement of […] from 5HT2A receptor at 10 uM
[44] = molecular target: Alpha-1A adrenergic receptor (Homo sapiens) (UniProt P35348); experiment: Displacement of […] from adrenergic Alpha-1A receptor at 10 uM

Compound `CN(C)c1ccc(-c2cn3cc(S[11CH3])ccc3n2)cc1` has a remaining at 1 h [1] of 91%, a Drug uptake (Plasma [2]) of 9.15% and a Drug uptake (Cerebrum [3]) of 13%. For the same compound, the remaining at 1.5 h [4] was 94.5%, the Drug uptake (Plasma [5]) was 9.57% and the Activity (Plasma [6]) was 12.4%. It also gave a remaining at 1 h [7] of 93.6%, a remaining at 0.5 h [8] of 96.2% and a Drug uptake [9] of 41.9%. The Drug uptake (Cerebellum [10]) was 18.6%, the Drug uptake (Cerebellum [11]) was 83.1% and the Drug uptake (Plasma [12]) was 0.2%. It also gave a Drug uptake (Cerebrum [13]) of 30.2%, a Drug uptake (Rattus norvegicus [14]) of 25.7% and an Activity (Plasma [15]) of 3.5%. The Stability [16] was “Stable”, the Drug uptake (Plasma [17]) was 55.3% and the Ratio (Mus musculus) was 11.1. It also gave a Ratio (Rattus norvegicus [18]) of 18.7, a Drug uptake (Cerebrum [19]) of 80.9% and a Drug uptake (Cerebellum [20]) of 31.9%.
In the case of `COC(=O)CCSc1ccc2nc(-c3ccc(N(C)C)cc3)cn2c1`, the logD [21] is reported as 3.6 and the Ki [22] is reported as 205 nM.
`CSc1ccc2nc(-c3ccc(N(C)[11CH3])cc3)cn2c1` gave a Ratio (Rattus norvegicus [18]) of 6.1.
For `CN(C)c1ccc(-c2cn3cc(I)ccc3n2)cc1`, the logD [21] was 3.58.
`CSc1ccc2nc(-c3ccc(N(C)C)cc3)cn2c1` showed an Activity [23] of less than 50%, an Activity [24] of less than 50% and an Activity [25] of less than 50%. For the same compound, the Activity [26] was less than 50%, the Activity [27] was less than 50% and the Activity [28] was less than 50%. It also gave an Activity [29] of less than 50%, a logD [21] of 4.1 and an Activity [30] of less than 50%. The Activity [31] was less than 50%, the Activity [32] was less than 50% and the Activity [33] was less than 50%. The Activity [34] was less than 50%, the Activity [35] was less than 50% and the Activity [36] was less than 50%. For the same compound, the Activity [37] was less than 50%, the Activity [38] was less than 50% and the Activity [39] was less than 50%. It also gave an Activity [40] of less than 50%, an Activity [41] of less than 50% and an inhibition [42] of less than 50%. It also gave an Activity [43] of less than 50% and an Activity [44] of less than 50%.
Compound `CSc1ccc2nc(-c3ccc(N)cc3)cn2c1` has a logD [21] of 2.6 and a Ki [22] of 377 nM.
Work on `CNc1ccc(-c2cn3cc(SC)ccc3n2)cc1` yielded a logD [21] of 3.6 and a Ki [22] of 80 nM.
